Source: paper PMC6595297 (British Journal of Clinical Pharmacology, 2019)

Assay: Phase I DDI study: pevonedistat plasma PK alone and with itraconazole
Format: in vivo, human
Conditions: for AUC(0-t) / AUC(0-inf) / Cmax / clearance / half-life: human, plasma; for AUC(0-t): AUClast; for Cmax: C max; for clearance: CL; for half-life: t 1/2, mean (standard deviation)
Method in brief: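 Single IV pevonedistat given on day 1 alone and on day 8 with the CYP3A inhibitor. K2EDTA plasma was sampled within 1 h predose, at end of infusion, and at 0.5, 1, 2, 3, 4, 8, 12, 24, 48 and 72 h postdose. Samples were assayed by two GLP-validated LC–MS/MS methods (0.0500–25.0 and 1.00–500 ng mL−1). Noncompartmental PK was used. Day 8/day 1 geometric mean ratios with 90% CIs came from ANOVA (subject random), back-transformed.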

[1] = Pevonedistat 8 mg m^−2, + itraconazole (day 8) vs alone (day 1), n = 13
[2] = Pevonedistat 15 mg m^−2, + itraconazole (day 8) vs alone (day 1), n = 6
[3] = Pevonedistat 20 mg m^−2, + itraconazole (day 8) vs alone (day 1), n = 14
[4] = dose‐normalized PK, 8–20 mg m^−2 pooled, + itraconazole vs alone, n = 33
[5] = intravenous, 8 mg, geometric LS mean reference condition (day 1), Pevonedistat 8 mg m^−2 alone, itraconazole cohort, n = 13
[6] = intravenous, 15 mg, geometric LS mean reference condition (day 1), Pevonedistat 15 mg m^−2 alone, itraconazole cohort, n = 6
[7] = intravenous, 20 mg, geometric LS mean reference condition (day 1), Pevonedistat 20 mg m^−2 alone, itraconazole cohort, n = 14
[8] = intravenous, geometric LS mean test condition (day 8), Pevonedistat 8 mg m^−2 + itraconazole, n = 13, value from n − 1 patients
[9] = intravenous, geometric LS mean test condition (day 8), Pevonedistat 15 mg m^−2 + itraconazole, n = 6
[10] = intravenous, geometric LS mean test condition (day 8), Pevonedistat 20 mg m^−2 + itraconazole, n = 14
[11] = iv, 8 mg, geometric mean (% CV), 8 mg m^−2 IV single dose, – itraconazole (day 1), n=13
[12] = iv, 20 mg, geometric mean (% CV), 20 mg m^−2 IV single dose, – itraconazole (day 1), n=14
[13] = integrated analysis, 8–20 mg m^−2, n = 33

## NS(=O)(=O)OC[C@@H]1C[C@@H](n2ccc3c(N[C@H]4CCc5ccccc54)ncnc32)C[C@@H]1O [Pevonedistat]
[1]
  AUClast, geometric LS mean ratio (test/reference) (90% CI): 121.57 (110.92–133.24) %
  AUC∞, geometric LS mean ratio (test/reference) (90% CI): 122.95 (112.13–134.82) %
  C max, geometric LS mean ratio (test/reference) (90% CI): 113.05 (85.35–149.74) %
[2]
  AUClast, geometric LS mean ratio (test/reference) (90% CI): 130.16 (106.99–158.35) %
  AUC∞, geometric LS mean ratio (test/reference) (90% CI): 132.70 (111.10–158.49) %
  C max, geometric LS mean ratio (test/reference) (90% CI): 159.55 (89.97–282.96) %
[3]
  AUClast, geometric LS mean ratio (test/reference) (90% CI): 101.36 (90.72–113.23) %
  AUC∞, geometric LS mean ratio (test/reference) (90% CI): 100.89 (91.14–111.68) %
  C max, geometric LS mean ratio (test/reference) (90% CI): 77.26 (55.19–108.17) %
[4]
  Dose‐normalized AUClast, geometric LS mean ratio (test/reference) (90% CI): 113.61 (105.65–122.18) %
  Dose‐normalized AUC∞, geometric LS mean ratio (test/reference) (90% CI): 114.24 (106.54–122.50) %
  Dose‐normalized C max, geometric LS mean ratio (test/reference) (90% CI): 102.41 (83.12–126.19) %
[5]
  AUC(0-t): 459 ng·h/mL
  AUC(0-inf): 465 ng·h/mL
[6]
  AUC(0-t): 793 ng·h/mL
  AUC(0-inf): 798 ng·h/mL
[7]
  AUC(0-t): 1110 ng·h/mL
  AUC(0-inf): 1120 ng·h/mL
[8]
  AUC(0-t): 558 ng·h/mL
  AUC(0-inf): 572 ng·h/mL
intravenous, geometric LS mean test condition (day 8), Pevonedistat 15 mg m^−2 + itraconazole, n = 6, value from n − 1 patients
  AUC(0-t): 1030 ng·h/mL
intravenous, geometric LS mean test condition (day 8), Pevonedistat 20 mg m^−2 + itraconazole, n = 14, value from n − 1 patients
  AUC(0-t): 1130 ng·h/mL
[9]
  AUC(0-inf): 1060 ng·h/mL
  Cmax: 193 ng/mL
[10]
  AUC(0-inf): 1130 ng·h/mL
  Cmax: 137 ng/mL
intravenous, geometric LS mean test condition (day 8), Pevonedistat 8 mg m^−2 + itraconazole, n = 13
  Cmax: 66.8 ng/mL
[11]
  AUC(0-inf): 465 ng·h/mL
  clearance: 487 mL/min
iv, 8 mg, 8 mg m^−2 IV single dose, – itraconazole (day 1), n=13
  half-life: 10.8 h
iv, 15 mg, geometric mean (% CV), 15 mg m^−2 IV single dose, – itraconazole (day 1), n=6
  AUC(0-inf): 798 ng·h/mL
iv, 15 mg, 15 mg m^−2 IV single dose, – itraconazole (day 1), n=6
  half-life: 9.8 h
[12]
  AUC(0-inf): 1120 ng·h/mL
  clearance: 597 mL/min
iv, 20 mg, 20 mg m^−2 IV single dose, – itraconazole (day 1), n=14
  half-life: 10 h
iv, 8 mg m^−2 IV single dose, + itraconazole (day 8), n=13
  half-life: 13.5 h
iv, 15 mg m^−2 IV single dose, + itraconazole (day 8), n=6
  half-life: 11 h
iv, 20 mg m^−2 IV single dose, + itraconazole (day 8), n=14
  half-life: 10.8 h
[13]
  Dose‐normalized AUC∞ geometric mean ratio, presence vs. absence of itraconazole: 1.14
  Increase in geometric mean dose‐normalized AUC∞ with itraconazole: 14%
Pevonedistat 8 mg m^−2
  AUC∞ geometric mean ratio, presence vs. absence of itraconazole: 1.23
Pevonedistat 8 mg m^−2 single dose
  Increase in pevonedistat plasma systemic exposure with concomitant itraconazole: 23%
Pevonedistat 20 mg m^−2
  AUC∞ geometric mean ratio, presence vs. absence of itraconazole: 1.01
